Results as given in ChEMBL document CHEMBL1137101, “3-Hydroxy-4-arylsulfonyltetrahydropyranyl-3-hydroxamic acids are novel inhibitors of MMP-13 and aggrecanase” (Bioorg Med Chem Lett, 2004).
pIC50: −log10 of the molar value.

Tests used:
[1] = molecular target: T1, A disintegrin and metalloproteinase with thrombospondin motifs 4 (Homo sapiens, UniProt O75173); assay: Inhibitory concentration against aggrecanase
T1 sequence (O75173 whole entry): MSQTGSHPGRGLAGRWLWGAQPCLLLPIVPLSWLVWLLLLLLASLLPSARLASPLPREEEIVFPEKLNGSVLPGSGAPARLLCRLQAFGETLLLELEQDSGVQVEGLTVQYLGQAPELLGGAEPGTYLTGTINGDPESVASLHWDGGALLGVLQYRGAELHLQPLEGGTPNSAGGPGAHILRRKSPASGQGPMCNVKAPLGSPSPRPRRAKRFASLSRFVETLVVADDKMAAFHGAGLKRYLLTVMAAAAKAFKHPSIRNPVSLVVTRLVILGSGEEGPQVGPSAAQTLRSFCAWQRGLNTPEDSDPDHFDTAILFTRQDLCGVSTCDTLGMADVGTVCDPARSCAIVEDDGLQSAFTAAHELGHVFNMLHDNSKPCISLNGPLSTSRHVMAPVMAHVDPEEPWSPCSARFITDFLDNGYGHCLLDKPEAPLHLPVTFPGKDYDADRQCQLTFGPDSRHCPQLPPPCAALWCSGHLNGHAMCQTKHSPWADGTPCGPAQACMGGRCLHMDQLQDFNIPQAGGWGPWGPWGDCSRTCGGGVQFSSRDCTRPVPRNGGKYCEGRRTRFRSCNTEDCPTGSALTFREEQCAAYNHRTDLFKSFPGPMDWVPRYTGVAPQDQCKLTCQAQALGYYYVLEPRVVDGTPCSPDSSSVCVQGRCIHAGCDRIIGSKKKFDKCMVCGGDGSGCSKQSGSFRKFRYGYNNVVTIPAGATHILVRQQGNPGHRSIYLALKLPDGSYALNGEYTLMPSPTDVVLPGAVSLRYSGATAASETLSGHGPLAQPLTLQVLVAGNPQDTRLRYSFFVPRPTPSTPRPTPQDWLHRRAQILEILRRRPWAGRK
How it was run: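 Cell-based assay in porcine chondrocytes. Aggrecan GAG chains labelled by culture with ³⁵S sulfate, then unincorporated label washed out. Aggrecan degradation stimulated with IL-1a (5ng/mL).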

[2] = molecular target: T2, Interstitial collagenase (Homo sapiens, UniProt P03956); assay: Inhibitory concentration against matrix metalloprotease 1
T2 sequence (P03956 whole entry): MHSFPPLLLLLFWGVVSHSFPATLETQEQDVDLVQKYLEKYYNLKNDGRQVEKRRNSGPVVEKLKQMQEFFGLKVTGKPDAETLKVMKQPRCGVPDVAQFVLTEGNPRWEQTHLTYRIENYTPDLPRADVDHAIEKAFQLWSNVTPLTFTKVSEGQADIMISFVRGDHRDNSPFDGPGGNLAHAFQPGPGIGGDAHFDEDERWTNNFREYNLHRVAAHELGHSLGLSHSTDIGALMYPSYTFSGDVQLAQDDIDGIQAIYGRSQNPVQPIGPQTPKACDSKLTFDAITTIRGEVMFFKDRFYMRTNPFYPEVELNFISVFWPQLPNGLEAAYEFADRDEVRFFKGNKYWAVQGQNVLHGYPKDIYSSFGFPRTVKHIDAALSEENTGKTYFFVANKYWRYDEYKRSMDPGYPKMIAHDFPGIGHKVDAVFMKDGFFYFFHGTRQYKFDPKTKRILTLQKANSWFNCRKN

[3] = molecular target: Collagenase 3 (Homo sapiens, UniProt P45452); assay: Inhibitory concentration against matrix metalloprotease 13
[4] = Inhibition of TNF alpha converting enzyme (TACE, ADAM17)
[5] = molecular target: Stromelysin-1 (Homo sapiens, UniProt P08254); assay: Inhibition of matrix metalloprotease 3
Chain of Stromelysin-1 (P08254 whole entry): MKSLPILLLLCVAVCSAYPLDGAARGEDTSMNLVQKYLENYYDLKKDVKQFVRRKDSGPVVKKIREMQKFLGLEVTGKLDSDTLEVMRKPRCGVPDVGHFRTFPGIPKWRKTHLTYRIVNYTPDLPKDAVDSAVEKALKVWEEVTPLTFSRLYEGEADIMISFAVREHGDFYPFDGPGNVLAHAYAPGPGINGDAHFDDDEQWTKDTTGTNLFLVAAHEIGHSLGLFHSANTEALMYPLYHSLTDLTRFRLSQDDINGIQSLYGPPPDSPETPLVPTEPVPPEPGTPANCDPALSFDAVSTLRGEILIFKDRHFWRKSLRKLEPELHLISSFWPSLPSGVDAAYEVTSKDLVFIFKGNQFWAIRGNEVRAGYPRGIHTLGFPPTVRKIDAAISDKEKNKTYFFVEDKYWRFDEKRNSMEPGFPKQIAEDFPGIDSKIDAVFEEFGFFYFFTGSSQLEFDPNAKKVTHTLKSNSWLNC

[6] = molecular target: Matrix metalloproteinase-14 (Homo sapiens, UniProt P50281); assay: Inhibition of matrix metalloprotease 14
[7] = Oral bioavailability in rat; type: ADME, organism-based; conditions: in vivo
How it was run: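 Oral dose given to rat as a suspension in 0.5% aqueous methylcellulose.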

[8] = molecular target: Macrophage metalloelastase (Homo sapiens, UniProt P39900); assay: Inhibition of matrix metalloprotease 12
Chain of Macrophage metalloelastase (P39900 whole entry): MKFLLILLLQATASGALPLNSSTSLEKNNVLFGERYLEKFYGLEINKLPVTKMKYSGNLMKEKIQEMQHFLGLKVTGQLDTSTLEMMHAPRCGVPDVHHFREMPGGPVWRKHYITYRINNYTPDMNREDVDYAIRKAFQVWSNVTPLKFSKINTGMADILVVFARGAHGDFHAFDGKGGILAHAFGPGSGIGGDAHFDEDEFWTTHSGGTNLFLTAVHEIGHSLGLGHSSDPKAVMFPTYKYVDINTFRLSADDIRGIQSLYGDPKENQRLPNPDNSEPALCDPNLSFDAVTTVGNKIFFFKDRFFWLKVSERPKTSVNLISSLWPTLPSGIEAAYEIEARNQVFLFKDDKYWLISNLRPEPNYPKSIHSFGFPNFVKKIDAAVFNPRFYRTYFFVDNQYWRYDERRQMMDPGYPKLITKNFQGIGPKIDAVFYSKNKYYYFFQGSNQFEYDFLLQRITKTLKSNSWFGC

[9] = Half life in rat; type: ADME, organism-based; conditions: in vivo
How it was run: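 Rat PK after IV bolus of 5mg/kg in glycerol formal. Blood drawn from the jugular vein at 5, 15, 30 min and 1, 2, 4, 6, 8, 24 h. Plasma diluted with an equal volume of water, extracted with MTBE, drug measured by LC–MS/MS. Parameters from noncompartmental analysis.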

[10] = molecular target: Matrix metalloproteinase-9 (Homo sapiens, UniProt P14780); assay: Inhibition of matrix metalloprotease 9
Chain of Matrix metalloproteinase-9 (P14780 whole entry): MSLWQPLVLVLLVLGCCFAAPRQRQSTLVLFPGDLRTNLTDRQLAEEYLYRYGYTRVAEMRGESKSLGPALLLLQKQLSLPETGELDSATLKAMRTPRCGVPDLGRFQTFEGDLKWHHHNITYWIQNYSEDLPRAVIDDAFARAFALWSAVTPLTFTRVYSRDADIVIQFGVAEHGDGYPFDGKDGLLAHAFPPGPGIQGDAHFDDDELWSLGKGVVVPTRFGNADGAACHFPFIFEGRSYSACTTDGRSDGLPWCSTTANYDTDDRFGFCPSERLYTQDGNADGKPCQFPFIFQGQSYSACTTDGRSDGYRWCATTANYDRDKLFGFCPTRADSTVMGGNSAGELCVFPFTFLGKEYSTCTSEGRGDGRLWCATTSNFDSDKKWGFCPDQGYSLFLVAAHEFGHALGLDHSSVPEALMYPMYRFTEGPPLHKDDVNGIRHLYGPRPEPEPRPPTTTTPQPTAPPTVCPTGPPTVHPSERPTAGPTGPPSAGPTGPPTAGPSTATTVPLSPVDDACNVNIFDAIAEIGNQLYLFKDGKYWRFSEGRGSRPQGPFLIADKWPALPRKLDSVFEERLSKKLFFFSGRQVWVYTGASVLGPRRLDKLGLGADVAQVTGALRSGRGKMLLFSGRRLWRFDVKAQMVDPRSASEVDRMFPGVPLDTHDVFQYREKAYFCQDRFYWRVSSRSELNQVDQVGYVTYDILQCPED

SMILES	pIC50 [1]	pIC50 [2]	pIC50 [3]	further results
O=C(NO)[C@@]1(O)COCC[C@H]1S(=O)(=O)c1ccc(OCc2ccccc2C(F)(F)F)cc1	6.66	< 4.52	7.55	–
Cc1ccc(C)c(COc2ccc(S(=O)(=O)[C@@H]3CCOC[C@]3(O)C(=O)NO)cc2)c1	7.59	< 4.52	6.52	–
CO[C@]1(C(=O)NO)COCC[C@H]1S(=O)(=O)c1ccc(OCc2ccc(Cl)cc2Cl)cc1	7.00	–	7.34	–
O=C(NO)[C@@]1(O)COCC[C@H]1S(=O)(=O)c1ccc(OCc2ccc(Cl)cc2)cc1	6.48	5.85	9.06	–
Cc1ccccc1COc1ccc(S(=O)(=O)[C@@H]2CCOC[C@]2(O)C(=O)NO)cc1	7.26	4.92	7.68	–
CO[C@]1(C(=O)NO)COCC[C@H]1S(=O)(=O)c1ccc(OCc2ccccc2Cl)cc1	7.00	–	7.42	–
O=C(NO)[C@@]1(O)COCC[C@H]1S(=O)(=O)c1ccc(OCc2c(Cl)cccc2Cl)cc1	< 6.00	< 4.52	< 6.52	–
Cc1ccc(Oc2ccc(S(=O)(=O)[C@@H]3CCOC[C@]3(O)C(=O)NO)cc2)cc1	< 6.00	6.92	9.00	–
Cc1ccc(COc2ccc(S(=O)(=O)[C@@H]3CCOC[C@]3(O)C(=O)NO)cc2)c(C)c1	6.43	4.72	7.77	–
Cc1cccc(C)c1COc1ccc(S(=O)(=O)[C@@H]2CCOC[C@]2(O)C(=O)NO)cc1	< 6.00	< 4.52	< 6.52	–
Cc1ccccc1-c1ccc(S(=O)(=O)[C@@H]2CCOC[C@]2(O)C(=O)NO)cc1	< 6.00	5.00	6.85	–
Cc1ccc(-c2ccc(S(=O)(=O)[C@@H]3CCOC[C@]3(O)C(=O)NO)cc2)cc1	< 6.00	> 7.52	9.41	–

Second part, led by results:

pIC50 [1]	pIC50 [2]	pIC50 [3]	SMILES	further results
6.85	4.89	7.82	O=C(NO)[C@@]1(O)COCC[C@H]1S(=O)(=O)c1ccc(OCc2cccc(Cl)c2Cl)cc1	–
7.40	5.55	8.57	O=C(NO)[C@@]1(O)COCC[C@H]1S(=O)(=O)c1ccc(OCc2ccccc2Cl)cc1	–
< 6.00	5.10	8.62	O=C(NO)[C@@]1(O)COCC[C@H]1S(=O)(=O)c1ccc(OCc2cccc(Cl)c2)cc1	–
< 6.00	4.66	8.30	Cc1cccc(COc2ccc(S(=O)(=O)[C@@H]3CCOC[C@]3(O)C(=O)NO)cc2)c1	–
< 6.00	> 7.52	9.37	Cc1cccc(-c2ccc(S(=O)(=O)[C@@H]3CCOC[C@]3(O)C(=O)NO)cc2)c1	–
–	–	7.92	O=C(NO)[C@H]1C[C@@H](O)CCN1S(=O)(=O)c1ccc(OCc2ccccc2Cl)cc1	pIC50 [4]: 7.44
< 6.00	5.27	8.89	Cc1ccc(COc2ccc(S(=O)(=O)[C@@H]3CCOC[C@]3(O)C(=O)NO)cc2)cc1	–
7.06	4.57	7.89	O=C(NO)[C@@]1(O)COCC[C@H]1S(=O)(=O)c1ccc(OCc2cc(Cl)ccc2Cl)cc1	–
< 6.00	6.57	8.96	Cc1cccc(Oc2ccc(S(=O)(=O)[C@@H]3CCOC[C@]3(O)C(=O)NO)cc2)c1	–
8.09	6.04	9.02	O=C(NO)[C@@]1(O)COCC[C@H]1S(=O)(=O)c1ccc(OCc2ccc(Cl)cc2Cl)cc1	pIC50 [5]: 7.26; pIC50 [6]: 6.82; bioavailability [7]: 7%; pIC50 [8]: 9.02; half-life [9]: 5 h; pIC50 [10]: 8.28
< 6.00	5.33	8.01	Cc1ccccc1Oc1ccc(S(=O)(=O)[C@@H]2CCOC[C@]2(O)C(=O)NO)cc1	–
